# From PubChem BioAssay
# An excerpt weighted towards active compounds, which were near 3.8% of everything screened.
# Measles CPE = protection of cells from measles virus. Measles virus-infected cells, CPE protection, absorbance. protection (pct of control), % at 4 µM. hit rate 1.5% among 140,000; in the data active means protection mostly above about 24%, no sharp cut-off; inactive means mostly below about 26%
# RAM network inh = yeast RAM network inhibition | hit rate 1.8% among 190,000 | S. cerevisiae dse1pr::URA3 reporter, 5-FOA growth OD615, 2 d; analog-sensitive cbk1-as2 kinase mutant strain | inhibition, % at 50 µM;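 active means inhibition above a set limit, 3 SD over mean compound inhibition, cut at about 8.4% in these data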;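 further: inhibition rescues growth on 5-FOA so higher OD means more RAM inhibition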
# Yeast life ext = extends the lifespan of yeast | S. cerevisiae growth with nicotinamide, OD615; deaD strain in restrictive glucose medium | inhibition of the nicotinamide effect, % at 10 µM | hit rate 0.68% among 130,000 | AID 775;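 active means inhibition above a set limit, placed 3 SD over the median of all compounds, cut at about 26% in these data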
#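 assay system = DeaD-strain S. cerevisiae | measured by = absorbance at 615 nm | probe or stimulus = nicotinamide 1.5 mM | buffer or medium = CSMM-D glucose medium, restrictive | times = 48 h at 30 °C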
# BB579 growth dn = chemicals that inhibit yeast BB579 growth in restrictive medium (lifespan-shortening candidates) | S. cerevisiae BB579 growth, OD615, 48 h | inhibition, % at 10 µM | hit rate 0.51% among 140,000 | AID 804;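 active means inhibition above a set limit, 3 SD over the mean compound inhibition, cut at about 44% in these data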
#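 Assay system – yeast BB579 (DeaD) · Dosing – single compound dose of 10 µM, 0.25% DMSO final · Detection – OD615 turbidity measurement · Buffer or medium – CSMM-D restrictive synthetic medium containing dextrose (glucose) · Benchmarks – positive control amphotericin B 10 µg/mL · Incubation – 48 h exposure, 30 °C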
# A number is an active result; – = inactive; · = not tested or not shown.
SMILES,Measles CPE,RAM network inh,Yeast life ext,BB579 growth dn
CCOc1ccccc1NC(=O)CN1C(=O)C(=O)N(Cc2ccco2)C1=O,·,–,·,·
COc1ccc(C(=O)OCCOc2ccccc2C(C)=O)c(O)c1,·,11.3,·,·
CCn1cc(C(=O)NCCCN2CCN(C)CC2)c(=O)c2cc(S(=O)(=O)N3CCc4ccccc4C3)ccc21,·,–,·,·
O=[N+]([O-])c1ccc(-c2cnc(SC(c3ccccc3)c3ccccc3)[nH]2)cc1,–,9.5,–,–
COc1ccc(C(=O)NC(=S)NNC(=O)c2cnccn2)cc1,–,–,–,81.3
CC(C)(C)c1nc(SCC(=O)c2ccccc2)c2ccccc2n1,·,9.4,·,·
CCN1CCN(c2ncnc3c2sc(=S)n3-c2ccccc2)CC1,–,–,–,46
CCN1C(=O)C(CC(=O)Nc2ccc(Br)cc2)N(CCCc2ccccc2)C1=S (stereo not drawn),–,11,–,–
c1ccc(-c2nc3ccccc3o2)nc1,–,–,–,–
Cn1c(C(C#N)C(=O)c2ccco2)nc2ccccc21 (stereo not drawn),–,–,–,64
CCOC(=O)c1c(C)oc2c1cc(O)c1ccccc12,–,–,–,–
O=C(CN(Cc1cccs1)C(=O)CNS(=O)(=O)c1ccccc1)NC1CCCC1,·,–,·,·
CCOC(=O)c1nn(-c2ccccc2)c2nnc(Cc3ccccc3)c(=O)n12,–,–,32,–
O=C(N/N=C/c1cccc([N+](=O)[O-])c1)c1ccc(CN2CCOCC2)cc1,–,–,–,–
COC(=O)c1cc(=O)n(-c2ccccc2)c(=Nc2ccccc2)s1,–,–,33,–
CCS(=O)(=O)N1CCC(c2nc(-c3ccc(C)cc3)no2)CC1,–,–,60,–
CN(C)c1ccc(-c2noc(C3CCN(S(=O)(=O)c4cccc(C(=O)O)c4)CC3)n2)cc1,–,9.8,–,–
c1ccc(-c2nnc(-c3ccccn3)nc2NC2CCCCC2)cc1,–,–,–,94
C=CCNc1nc(N2CCCCC2)c(C#N)c2c1CN(Cc1ccccc1)CC2,61,–,–,–
Cc1ccc(NC(=O)CN2C(=O)N/C(=C/c3ccc(N4CCOCC4)cc3)C2=O)cc1,–,8.8,–,–
O=S(=O)(Nc1nc2ccccc2nc1Nc1cccc(S(=O)(=O)N2CCCCC2)c1)c1ccccc1,–,–,–,–
Cc1nc(Nc2ccc(Cl)c(Cl)c2)sc1C(=O)Nc1ccccc1,–,–,–,79
COc1ccc(NC(=O)/C(C#N)=C/c2ccc(Sc3nncn3C)c([N+](=O)[O-])c2)cc1,·,–,·,·
CCC(=O)Nc1ccccc1C(=O)OCC(=O)c1ccc2ccccc2c1,–,10,–,–
O=C(O)CC(NC(=O)c1ccncc1)c1ccccc1 (stereo not drawn),·,–,·,·
SMILES,Measles CPE,RAM network inh,Yeast life ext,BB579 growth dn
Cc1cccc(-n2c(CNC(=O)c3ccc(S(=O)(=O)N4CCCC4)cc3)n[nH]c2=S)c1,36,–,–,–
CCOC(=O)C(C(=O)OCC)C(Nc1cccc(Br)c1)c1ccccc1 (stereo not drawn),31,–,–,–
COc1ccc(S(=O)(=O)N2CCCCC2)cc1C(C)C,–,10,–,–
Cc1cc(/C=C2\Sc3ccccc3N2C)cc(C)[n+]1CC1CCCO1 (stereo not drawn),·,–,·,·
O=C1OCCC1Sc1nnc(-c2ccc(F)cc2)n1Cc1ccccc1 (stereo not drawn),–,–,–,–
CCCNC(=O)c1nn2cc(Br)cnc2c1Br,·,–,·,·
CC(C)(C)N(Cc1ccccc1)C(=O)c1ccc(Cl)cc1[N+](=O)[O-],·,–,·,·
COc1ccc(CCNC(=O)c2nnn(CC(=O)Nc3cccc(F)c3)c2N)cc1OC,·,–,·,·
O=C(/C=C/c1ccccc1[N+](=O)[O-])N1CCN(C(=O)c2ccco2)CC1,·,–,·,·
O=C(CCc1ccccc1)NCCCN1CCOCC1,–,–,66,–
COC(=O)c1c(F)c(F)c(N2CCOCC2)c(F)c1F,–,–,–,–
COc1cc(OC)cc(C(=O)NC2CCN(CC(=O)Nc3cccc4ccccc34)CC2)c1,–,–,·,–
CCC(C)NS(=O)(=O)c1ccc(OCC(=O)N2CCCC2)cc1 (stereo not drawn),–,–,·,–
O=C(CSc1nc2ccccc2s1)Nc1ccc(Cl)c(C(=O)O)c1,·,–,·,·
COc1cc(/C=N/OCC(=O)NC2CCCCC2)ccc1OCc1ccccc1,85.8,–,–,–
COc1ccc(N/N=C(/C)c2cnnc(-c3ccccc3)n2)cc1,–,–,–,–
O=C(Nc1ccccc1F)c1ccc(CSc2ccccc2)o1,–,–,–,–
CN(C(=O)c1cc(-n2cnnc2)ccc1Cl)c1ccccc1,–,–,–,–
O=C(CN1c2ccccc2Sc2ccccc21)NNC(=S)Nc1ccc(Cl)cc1Cl,–,11,–,–
CC(C)C(c1nnnn1C1CCCC1)N1CCc2ccccc21 (stereo not drawn),–,–,–,–
O=c1c2c3c(sc2nc(NCCO)n1CCc1ccccc1)CCCCC3,·,–,–,–
Cc1ccc(C)c2c3c([nH]c12)-c1nonc1CC3,74,–,–,–
CCN(C(=O)CSc1ncnc2sc(C)c(C)c12)C1CCS(=O)(=O)C1 (stereo not drawn),·,–,·,·
O=C(Nc1ccc2c(c1)OCO2)C1CC(c2ccc(Cl)cc2)=NO1 (stereo not drawn),39.8,–,–,–
CCOC(=O)N1CCC(=C2c3ccc(Cl)cc3CCc3cccnc32)CC1,–,–,33,–
SMILES,Measles CPE,RAM network inh,Yeast life ext,BB579 growth dn
C/C(=N\OCC(=O)NC12CC3CC(CC(C3)C1)C2)c1cc2ccccc2o1,19,–,–,–
COc1ccc(-c2csc(N(CC3CCCO3)C(=O)c3cccs3)n2)cc1 (stereo not drawn),–,–,–,–
Cc1ccc(C(=O)N/C(=C\c2cccc([N+](=O)[O-])c2)C(=O)OCN2C(=O)c3ccccc3C2=O)cc1,–,–,–,–
Cc1ccc(-c2nnc(-c3ccccc3)o2)cc1,–,–,·,–
CCc1ccc(NC2=NC(C(=O)NC3CCCCC3)CC(=O)N2)cc1 (stereo not drawn),56.2,–,–,–
CC(Sc1nc(-c2ccccc2)cc(C(F)(F)F)n1)C(=O)Nc1sc2c(c1C(N)=O)CCC2 (stereo not drawn),–,–,–,–
O=C(CSc1nnc(Cc2ccccc2)o1)Nc1ccc2c(c1)OCO2,20,–,–,–
CCOC(=O)C(=O)/C(=C\N(C)C)c1onc(-c2c(F)cccc2Cl)c1C(=O)OC,–,–,–,–
CCOc1ccc(C(C)=O)cc1COc1ccc(-n2cnnn2)cc1,–,8.7,–,–
Cc1c(NC(=O)CC2NC(=O)NC2=O)c(=O)n(-c2ccccc2)n1C (stereo not drawn),·,–,·,·
O=C(Nc1nc(-c2ccccn2)cs1)C1CC(=O)N(c2ccc3c(c2)OCCO3)C1 (stereo not drawn),–,–,–,–
CC1CCC2(CC1)NC(=S)N(c1ccccc1)N2 (stereo not drawn),–,–,–,69.2
O=C(CSc1nnc(-c2cccnc2)o1)Oc1ccccc1,44,–,–,–
CC(C)(C)c1nc(SCC(=O)N2CCCC2)c2ccccc2n1,·,–,·,·
CCOC(=O)Cc1csc(/N=C/c2c(O)n(-c3ccccc3C(F)(F)F)c(=O)c3ccccc23)n1,–,–,–,–
CCC(C)(C)n1nnnc1CN1CCc2ccccc21,73,–,–,–
COC(=O)/C(=C\c1ccc2c(c1)c1ccccc1n2C)NC(=O)c1ccccc1,–,8.6,–,–
CCCCCNC(=O)CSC1=N/C(=C\c2ccc(Cl)c(Cl)c2)C(=O)N1CC,41,–,–,–
Cc1[nH]n(-c2ccccc2)c(=O)c1/C=N/N1C(=O)c2ccc3c4c(ccc(c24)C1=O)CC3,–,–,–,79
